Most compounds without a hit are left out; they make up all but 1.9% or so of the library.
FXN GAA850 act: increases GAA850 frataxin promoter reporter activity | activation, % at 6 µM | actives 0.56% (n = 360,000) | AID 540364 | HEK293 lucGAA850 FXN promoter luciferase reporter, 24 h; percent of 10 µM SAHA response;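 active means activation above the average of all compounds screened plus 3 SD, cutoff fixed separately per campaign, cut at about 7.5% in these data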
TAG inh: triacylglycerol accumulation inhibition | inhibition, % at 12.5 µM | AID 651582 | H9c2 cells, Nile Red lipid (TAG) fluorescence; cells loaded with 200 µM oleic acid | actives 0.66% (n = 230,000);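 active means pattern-corrected inhibition of lipid staining of at least 50% with the nuclear-stain viability signal not falling by more than 50%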
ABHD5-PLIN5 inh: ABHD5-PLIN5 protein interaction inhibition | Split G. princeps luciferase complementation, luminescence, 4 h | inhibition, % at 4 µM | actives 0.78% (n = 360,000);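 active means inhibition above the mean inhibition across every tested compound plus 3 SD, cut at about 22% in these data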
HIF activator: HIF pathway transcriptional activation; U2OS HRE-luciferase reporter, luminescence; normalized: DMSO 0%, desferrioxamine 100%; actives 0.32% (n = 300,000); AID 1910; activation, % at 7.5 µM (by protocol);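 active means mean activation of at least 10% of the iron chelator positive control signal, with at least half of replicates also reaching 10%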
Hsp70 act: Hsp70 transcriptional activation, primary screen; HeLa Hsp70 promoter luciferase reporter, luminescence; scaled: vehicle 0, proteasome-inhibitor control 100%; activation, % at 10 µM; actives 0.04% (n = 200,000); AID 1203;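 active means activation above the mean across all tested compounds plus 3 SD, cutoff set per campaign, cut at about 5.5% in these data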
Rad51 HR inh: Rad51 (human) homologous recombination inhibition | Q06609 | hRad51 DNA strand exchange, fluorescence dequenching | inhibition, % at 10 µM | actives 0.085% (n = 200,000) | AID 1385;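 active means inhibition above 40% at the single screening dose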
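System: hRad51 filaments on single-stranded DNA; reagent: Fluorescein- and BHQ1-tagged 47-mer duplex; compound dosing: one concentration, 10 µM final; timing: filaments 15 min 37 °C, then compound 30 min; measured by: fluorescein emission 520 nm, excitation 485 nm; benchmarks: per-plate controls and blanks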
ABHD5-PLIN5 conf: ABHD5-PLIN5 interaction inhibition, confirmed. AID 651612. actives 67% (n = 2,200). inhibition, % at 4 µM. shares compounds with ABHD5-PLIN5 inh. biochemical ABHD5-PLIN5 interaction, luminescence; in the data active means inhibition above about 23%
HNF4 split-luc: counter-screen for ABHD5-PLIN5 inhibitors: HNF4 split-luciferase | shares compounds with ABHD5-PLIN5 inh | HNF4 dimerization, luminescence, biochemical | inhibition, % at 4 µM | actives 77% (n = 2,200);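 active means mean inhibition across replicate wells exceeding the computed hit threshold, cut at about 13% in these data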;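 further: light from luciferase halves that rejoin when HNF4 fusion proteins dimerize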
Target sequence (P41235 whole entry, looked up, the tested form may be a part): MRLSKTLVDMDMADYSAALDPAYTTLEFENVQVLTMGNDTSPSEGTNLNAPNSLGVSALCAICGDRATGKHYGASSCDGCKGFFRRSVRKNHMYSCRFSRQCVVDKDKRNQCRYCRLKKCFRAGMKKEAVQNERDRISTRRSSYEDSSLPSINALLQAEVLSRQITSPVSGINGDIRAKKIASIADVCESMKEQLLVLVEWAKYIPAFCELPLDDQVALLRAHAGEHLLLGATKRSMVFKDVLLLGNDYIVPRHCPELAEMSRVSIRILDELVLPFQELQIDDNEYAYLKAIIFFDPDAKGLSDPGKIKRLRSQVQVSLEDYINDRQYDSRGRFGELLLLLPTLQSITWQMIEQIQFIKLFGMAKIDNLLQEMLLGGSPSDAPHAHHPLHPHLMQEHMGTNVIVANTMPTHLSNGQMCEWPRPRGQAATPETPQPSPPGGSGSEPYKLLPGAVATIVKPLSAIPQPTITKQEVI
Numbers stand for hits; 0 = inactive; - = not tested or not shown.

SMILES	FXN GAA850 act	TAG inh	ABHD5-PLIN5 inh	HIF activator	Hsp70 act	Rad51 HR inh	ABHD5-PLIN5 conf	HNF4 split-luc
CCCCn1c(=NC(=O)c2cccnc2)c(C(=O)OCC)cc2c(=O)n3ccccc3nc21	0	0	0	0	0	0	-	-
CCOc1ccc(C(=O)CC(Sc2ccc(C)cc2)C(=O)O)cc1 (stereo unspecified)	0	0	59.6	0	0	0	0	68.8
CCOC(=O)c1c(NC(=O)c2cccs2)sc(C)c1CC	0	-	0	0	0	0	-	-
COc1ccc(CCNC(=O)CN(c2cccc([N+](=O)[O-])c2)S(C)(=O)=O)cc1OC	0	0	81.8	0	0	0	0	0
COc1ccc(-c2ccccc2)cc1NC(=O)[C@@H]1O[C@H](CO)[C@H](O)[C@H](O)[C@H]1O	0	0	0	-	-	-	-	-
O=C(NCCC1CCCCN1S(=O)(=O)c1ccccc1)C(=O)NCc1ccc(F)cc1 (stereo unspecified)	0	0	0	0	-	-	-	-
O=C(/C=C/c1ccc([N+](=O)[O-])cc1)c1cccnc1	0	-	30	0	0	0	83	93
O=C1C=C(c2ccc(-c3ccccc3)c(F)c2)C[C@@H](c2ccc(Cl)cc2)C1	0	0	0	-	-	-	-	-
CC(C)(C)C(=O)/C(=C/c1ccncc1)n1cncn1	0	0	29	0	0	0	51	48
CC(=O)C(C(C)=O)C1(O)C(=O)c2ccccc2C1=O	0	-	41	0	0	0	0	0
COc1cccc(CN(C)Cc2nc(Cc3ccccc3Cl)no2)c1	0	0	0	0	0	0	-	-
CC(=O)N1c2ccccc2NC2=C(C(=O)CCC2)C1c1ccco1 (stereo unspecified)	0	0	29.5	0	0	0	0	36.9
COc1cc(CNCCN2CCOCC2)ccc1OCc1ccc(Cl)cc1Cl	0	0	24	0	0	0	0	13
Cc1cccc2c1NC(=O)/C2=C\C(=O)c1cccs1	0	-	53	0	0	0	78	85
CNc1ccc(Br)cc(C(=O)/C=C/c2cccc(OC)c2)c1=O	0	-	30.4	0	0	0	65.2	49.5
Cn1ccnc1Sc1cc(NCCCO)c([N+](=O)[O-])c2nonc12	0	0	26	0	0	0	29	95
CCOC(=O)C1=C(O)/C(=C/c2ccc(-c3ccccc3C(=O)O)o2)SC1=Nc1ccc(C)cc1	0	0	26.6	-	-	-	0	0
O=C1N/C(=C/c2ccc(N3CCOCC3)o2)C(=O)N1c1cccc(Cl)c1	8.9	-	69.7	0	0	0	70.8	99.8
COc1cc(C=CC(=O)c2ccccc2)cc(OC)c1OC	-	-	48	-	-	-	68	50
O=C(O)c1c2c(nc3ccccc13)/C(=C/c1cccc([N+](=O)[O-])c1)CCC2	0	-	0	0	-	-	-	-
Cc1cccc2sc(N(CCCN(C)C)C(=O)c3ccc(Cl)s3)nc12	0	0	25	0	0	0	0	0
CCOC(=O)C1=C(O)/C(=C/c2ccc(-c3ccccc3C(=O)O)o2)SC1=Nc1ccc(OC)cc1	0	0	0	-	0	0	-	-
Cc1ccc2nc(N(CCN(C)C)C(=O)/C=C/c3cccs3)sc2c1	0	-	35	0	0	0	0	0
CCc1ccc(OCC(=O)Nc2ccc(-c3nc4ccccc4o3)c(O)c2)cc1	0	0	0	0	0	0	-	-
CCOC(=O)C1=C(C)N(c2ccccc2)C(=O)/C1=C\c1ccc(O)c(OC)c1	0	0	26	0	-	0	39	49
Cc1ccc(C(=O)N2CCCCC2)cc1NC1=C(Cl)C(=O)N(Cc2ccccc2)C1=O	0	0	0	-	-	-	-	-
CC1OC(CC(=O)O)CC2=C1C(=O)c1c(O)cccc1C2=O (stereo unspecified)	0	0	98.9	-	-	-	0	0
COC(CNC(=O)C1CCCN1C(=O)OCc1ccccc1)OC (stereo unspecified)	0	0	0	0	0	0	-	-

Source: PubChem BioAssay (several laboratories)
